Calls of active or inactive are those of the source. The calls are words filed in the database; no cut-off is given here.
How the values were obtained:
Rattus norvegicus [1] = test: Antihyperlipidemic activity in Charles-Foster rat assessed as reversal of triton-induced increase in plasma phospholipid level at 100 mg/kg, po after 18 hrs relative to control; assay type: functional
Summary of the method: (§1)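 Male adult Charles Foster rats (200-225 g), 6 per group; triton WR-1339 400 mg/kg i.p. plus oral test agent in 0.2% gum acacia suspension, given together, diet withdrawn. After 18 h, retro-orbital EDTA blood was centrifuged 2500 g, 4 °C, 10 min; plasma was diluted 1:3 in saline and TC, PL and TG were assayed enzymatically (mg/dl). Mean ± SD; Student's t-test.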

Rattus norvegicus [2] = test: Antihyperlipidemic activity in Charles-Foster rat assessed as reversal of triton-induced increase in plasma total cholesterol level at 100 mg/kg, po after 18 hrs relative to triton-treated control; assay type: functional; summary of the method: as §1
Rattus norvegicus [3] = test: Antihyperlipidemic activity in Charles-Foster rat assessed as reversal of triton-induced increase in plasma total cholesterol level at 100 mg/kg, po after 18 hrs relative to control; assay type: functional; summary of the method: as §1
Rattus norvegicus [4] = test: Antihyperlipidemic activity in triton-induced Charles-Foster rat assessed as increase in plasma lecithin cholesterol acyltransferase activity at 100 mg/kg, po after 18 hrs by colorimetric assay; assay type: functional, organism-based; parameters: dose 100 mg/kg
Rattus norvegicus [5] = test: Antihyperlipidemic activity in Charles-Foster rat assessed as reversal of triton-induced decrease in HDL level at 100 mg/kg, po after 18 hrs; assay type: functional, organism-based; parameters: dose 100 mg/kg
Summary of the method: (§2)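 Triton WR-1339 (400 mg/kg i.p.) hyperlipidemic male Charles Foster rats dosed 100 mg/kg p.o. for 18 h, 6/group. Serum was fractionated into VLDL, LDL and HDL by polyanionic precipitation and lipoprotein cholesterol measured. Mean ± SD; Student's t-test against triton group.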

Rattus norvegicus [6] = test: Antihyperlipidemic activity in Charles-Foster rat assessed as reversal of triton-induced increase in LDL level at 100 mg/kg, po after 18 hrs; assay type: functional, organism-based; parameters: dose 100 mg/kg; summary of the method: as §2
Rattus norvegicus [7] = test: Antihyperlipidemic activity in Charles-Foster rat assessed as reversal of triton-induced increase in VLDL level at 100 mg/kg, po after 18 hrs; assay type: functional, organism-based; parameters: dose 100 mg/kg; summary of the method: as §2
Rattus norvegicus [8] = test: Antihyperlipidemic activity in Charles-Foster rat assessed as reversal of triton-induced increase in plasma triglyceride level at 150 mg/kg, po after 18 hrs relative to triton-treated control; assay type: functional
Summary of the method: (§3)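 Dose-response in triton WR-1339 (400 mg/kg i.p.) hyperlipidemic male Charles Foster rats given oral agent at 50, 100 or 150 mg/kg in gum acacia suspension for 18 h, 6 rats/group. Plasma TC, PL and TG were measured enzymatically. Pooled data as mean ± SD; triton versus triton-plus-agent groups compared by t-test.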

Rattus norvegicus [9] = test: Antihyperlipidemic activity in Charles-Foster rat assessed as reversal of triton-induced increase in plasma triglyceride level at 50 mg/kg, po after 18 hrs relative to triton-treated control; assay type: functional; summary of the method: as §3
Rattus norvegicus [10] = test: Antihyperlipidemic activity in Charles-Foster rat assessed as reversal of triton-induced increase in plasma phospholipid level at 150 mg/kg, po after 18 hrs relative to triton-treated control; assay type: functional; summary of the method: as §3
Rattus norvegicus [11] = test: Antihyperlipidemic activity in Charles-Foster rat assessed as reversal of triton-induced increase in plasma phospholipid level at 50 mg/kg, po after 18 hrs relative to triton-treated control; assay type: functional; summary of the method: as §3
Rattus norvegicus [12] = test: Antihyperlipidemic activity in Charles-Foster rat assessed as reversal of triton-induced increase in plasma total cholesterol level at 150 mg/kg, po after 18 hrs relative to triton-treated control; assay type: functional; summary of the method: as §3
Rattus norvegicus [13] = test: Antihyperlipidemic activity in Charles-Foster rat assessed as reversal of triton-induced increase in plasma total cholesterol level at 50 mg/kg, po after 18 hrs relative to triton-treated control; assay type: functional; summary of the method: as §3
Rattus norvegicus [14] = test: Antihyperlipidemic activity in Charles-Foster rat assessed as post heparin lipolytic activity at 100 mg/kg, po after 18 hrs by spectrophotometric analysis relative to triton-treated control; assay type: functional
Summary of the method: (§4)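 Male adult Charles Foster rats (200-225 g), 6 per group. Triton WR-1339 400 mg/kg i.p.; test agent 100 mg/kg p.o. as gum acacia (0.2% w/v) suspension in water, given simultaneously, diet withdrawn; vehicle to control and triton groups. At 18 h under thiopentone (50 mg/kg), retro-orbital blood collected into EDTA and plasma separated. Post-heparin lipolytic activity read spectrophotometrically as nmol free fatty acid/h/ml plasma; mean ± SD; Student's t-test.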

Rattus norvegicus [15] = test: Antihyperlipidemic activity in Charles-Foster rat assessed as post heparin lipolytic activity at 100 mg/kg, po after 18 hrs by spectrophotometric analysis relative to control; assay type: functional; summary of the method: as §4
Rattus norvegicus [16] = test: Antihyperlipidemic activity in Charles-Foster rat assessed as reversal of triton-induced increase in plasma triglyceride level at 100 mg/kg, po after 18 hrs relative to triton-treated control; assay type: functional; summary of the method: as §1
Rattus norvegicus [17] = test: Antihyperlipidemic activity in Charles-Foster rat assessed as reversal of triton-induced increase in plasma triglyceride level at 100 mg/kg, po after 18 hrs relative to control; assay type: functional; summary of the method: as §1
Rattus norvegicus [18] = test: Antihyperlipidemic activity in Charles-Foster rat assessed as reversal of triton-induced increase in plasma phospholipid level at 100 mg/kg, po after 18 hrs relative to triton-treated control; assay type: functional; summary of the method: as §1
[19] = Antioxidant activity assessed as inhibition of microsomal lipid peroxidation at 200 ug/mL by spectrophotometric analysis relative to control; assay type: functional
[20] = Antioxidant activity assessed as inhibition of hydroxyl radical generation at 200 ug/mL after 90 mins by spectrophotometric analysis relative to control; assay type: functional
Summary of the method: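 Hydroxyl radicals were generated non-enzymically from deoxyribose (2.8 mM), FeSO4 (2 mM), sodium ascorbate (2.0 mM) and H2O2 (2.8 mM) in KH2PO4 buffer pH 7.4, 2.5 mL final, with or without agent at 200 µg/ml, for 90 min at 37 °C. MDA was read spectrophotometrically by the thiobarbituric acid method against reference samples and reagent blanks.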

[21] = Antioxidant activity assessed as inhibition of superoxide anion generation at 200 ug/mL after 30 mins by NBT reduction assay relative to control; assay type: functional
Summary of the method: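 Superoxide was generated by xanthine, xanthine oxidase (0.04 U) and nitroblue tetrazolium in 100 mM phosphate buffer pH 8.2, with or without agent at 200 µg/ml, for 30 min at 37 °C. Stopped with glacial acetic acid; formazan read at 560 nm, and % inhibition derived using ε 7.2 × 10³ M⁻¹cm⁻¹.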

Rattus norvegicus [22] = test: Antihyperlipidemic activity in po dosed Charles-Foster rat assessed as reversal of triton-induced increase in plasma triglyceride level after 18 hrs; assay type: functional, organism-based; summary of the method: as §1
Rattus norvegicus [23] = test: Antihyperlipidemic activity in po dosed Charles-Foster rat assessed as reversal of triton-induced increase in plasma phospholipid level after 18 hrs; assay type: functional, organism-based; summary of the method: as §1
Rattus norvegicus [24] = test: Antihyperlipidemic activity in po dosed Charles-Foster rat assessed as reversal of triton-induced increase in plasma total cholesterol level after 18 hrs; assay type: functional, organism-based; summary of the method: as §1

SMILES: CCCc1cc(C(c2c[nH]c3ccc(OC)cc23)c2c[nH]c3ccc(OC)cc23)cc2cc(C(=O)c3ccc(OC)cc3)oc12
- Activity (Rattus norvegicus [1]): 159.29 mg/dL
- Activity (Rattus norvegicus [2]): -24%
- Activity (Rattus norvegicus [3]): 139.99 mg/dL
- Activity (Rattus norvegicus [4]): Active
- Activity (Rattus norvegicus [5]): Active
- Activity (Rattus norvegicus [6]): Active
- Activity (Rattus norvegicus [7]): Active
- Activity (Rattus norvegicus [8]): -24%
- Activity (Rattus norvegicus [9]): -16%
- Activity (Rattus norvegicus [10]): -26%
- Activity (Rattus norvegicus [11]): -18%
- Activity (Rattus norvegicus [12]): -24%
- Activity (Rattus norvegicus [13]): -17%
- Activity (Rattus norvegicus [14]): 16%
- Activity (Rattus norvegicus [15]): 15.32 nmol/h/mL
- Activity (Rattus norvegicus [16]): -23%
- Activity (Rattus norvegicus [17]): 166.4 mg/dL
- Activity (Rattus norvegicus [18]): -23%

SMILES: CCc1cc(C(c2c[nH]c3ccc(OC)cc23)c2c[nH]c3ccc(OC)cc23)cc2cc(C(=O)c3ccc(OC)cc3)oc12
- Activity (Rattus norvegicus [1]): 146.88 mg/dL
- Activity (Rattus norvegicus [2]): -28%
- Activity (Rattus norvegicus [3]): 132.63 mg/dL
- inhibition [19]: 32%
- inhibition [20]: 27%
- inhibition [21]: 31%
- Activity (Rattus norvegicus [4]): Active
- Activity (Rattus norvegicus [5]): Active
- Activity (Rattus norvegicus [6]): Active
- Activity (Rattus norvegicus [7]): Active
- Activity (Rattus norvegicus [22]): Dose-dependent effect
- Activity (Rattus norvegicus [23]): Dose-dependent effect
- Activity (Rattus norvegicus [24]): Dose-dependent effect
- Activity (Rattus norvegicus [8]): -30%
- Activity (Rattus norvegicus [9]): -20%
- Activity (Rattus norvegicus [10]): -29%
- Activity (Rattus norvegicus [11]): -20%
- Activity (Rattus norvegicus [12]): -29%
- Activity (Rattus norvegicus [13]): -22%
- Activity (Rattus norvegicus [14]): 18%
- Activity (Rattus norvegicus [15]): 15.58 nmol/h/mL
- Activity (Rattus norvegicus [16]): -28%
- Activity (Rattus norvegicus [17]): 155.59 mg/dL
- Activity (Rattus norvegicus [18]): -29%

SMILES: COc1ccc(C(=O)c2cc3cc(C(c4c[nH]c5ccc(OC)cc45)c4c[nH]c5ccc(OC)cc45)cc(C)c3o2)cc1
- Activity (Rattus norvegicus [1]): 159.29 mg/dL
- Activity (Rattus norvegicus [2]): -23%
- Activity (Rattus norvegicus [3]): 141.84 mg/dL
- inhibition [19]: 31%
- inhibition [20]: 30%
- inhibition [21]: 33%
- Activity (Rattus norvegicus [4]): Active
- Activity (Rattus norvegicus [5]): Active
- Activity (Rattus norvegicus [6]): Active
- Activity (Rattus norvegicus [7]): Active
- Activity (Rattus norvegicus [8]): -25%
- Activity (Rattus norvegicus [9]): -16%
- Activity (Rattus norvegicus [10]): -24%
- Activity (Rattus norvegicus [11]): -17%
- Activity (Rattus norvegicus [12]): -25%
- Activity (Rattus norvegicus [13]): -15%
- Activity (Rattus norvegicus [14]): 16%
- Activity (Rattus norvegicus [15]): 15.32 nmol/h/mL
- Activity (Rattus norvegicus [16]): -24%
- Activity (Rattus norvegicus [17]): 164.24 mg/dL
- Activity (Rattus norvegicus [18]): -23%

SMILES: COc1ccc(C(=O)c2cc3cc(C(c4c[nH]c5ccc(OC)cc45)c4c[nH]c5ccc(OC)cc45)cc(C(C)(C)C)c3o2)cc1
- Activity (Rattus norvegicus [1]): 159.29 mg/dL
- Activity (Rattus norvegicus [2]): -24%
- Activity (Rattus norvegicus [3]): 139.99 mg/dL
- Activity (Rattus norvegicus [4]): Active
- Activity (Rattus norvegicus [5]): Active
- Activity (Rattus norvegicus [6]): Active
- Activity (Rattus norvegicus [7]): Active
- Activity (Rattus norvegicus [8]): -24%
- Activity (Rattus norvegicus [9]): -21%
- Activity (Rattus norvegicus [10]): -23%
- Activity (Rattus norvegicus [11]): -20%
- Activity (Rattus norvegicus [12]): -27%
- Activity (Rattus norvegicus [13]): -20%
- Activity (Rattus norvegicus [14]): 17%
- Activity (Rattus norvegicus [15]): 15.45 nmol/h/mL
- Activity (Rattus norvegicus [16]): -23%
- Activity (Rattus norvegicus [17]): 166.4 mg/dL
- Activity (Rattus norvegicus [18]): -23%

SMILES: Oc1ncnc2[nH]ncc12
- inhibition [21]: 51%

From ChEMBL document CHEMBL2424556, “Hybrid benzofuran-bisindole derivatives: new prototypes with promising anti-hyperlipidemic activities” (2013)
